Bioassay records from PubChem.
OXTR potentiate: human OXTR potentiation; AID 2445; 0.061% of 320,000 active; P30559; activation, % at 3 µM; CHO-OTR cells, Fluo-8 calcium fluorescence, potentiator mode; 0% = oxytocin EC15, 100% = EC100;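 active = activation above that plate's cutoff, the mean activation of tested compounds plus 3 SD, cut at about 6.6% in these data, passing the limit was not always enough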
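Dosing: Single dose, 3.0 µM nominal final compound concentration | Material: Human OTR in CHO cells | Technique: Kinetic Fluo-8 calcium fluorescence | Benchmarks: EC15 oxytocin alone as 0%, 75 nM oxytocin as 100% | Probe or stimulus: Oxytocin at about EC15, sub-maximal agonist stimulus | Incubation: Compound 6 min at room temperature before oxytocin, 100 s read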
zfTRPN1 agonist: agonists of zebrafish TRPN1 channel; HEK293 zebrafish TRPN1-YFP, Fluo-8 calcium fluorescence; 100% = response to 87 µM carbachol; activation, % at 3 µM; 0.18% of 220,000 active; AID 1424;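 active = activation above its plate's cutoff, the mean activation of test wells on that plate plus 3 SD, cut at about 19% in these data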
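System: zebrafish TRPN1-YFP in HEK293 cells / Dosing: 3 µM single point / Timing: dye loading 1 h at 37 °C, then 30 min room temperature / Signal: Fluo-8 calcium fluorescence, excitation 470-495 nm, emission 515-575 nm / Read-out basis: percent activation from peak over basal fluorescence ratio, control-normalized / Control set: high carbachol 87 µM, low DMSO alone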
TRPML3 ag: agonists of human TRPML3 channel. 0.29% of 220,000 active. HEK293 TRPML3-YFP, Fluo-8 calcium fluorescence; 100% = the carbachol control signal. Q8TDD5. activation, % at 3 µM;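 active = activation above its plate's cutoff, the mean activation of the plate's test wells plus 3 SD, cut at about 12% in these data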
Target sequence (Q8TDD5 whole entry, looked up): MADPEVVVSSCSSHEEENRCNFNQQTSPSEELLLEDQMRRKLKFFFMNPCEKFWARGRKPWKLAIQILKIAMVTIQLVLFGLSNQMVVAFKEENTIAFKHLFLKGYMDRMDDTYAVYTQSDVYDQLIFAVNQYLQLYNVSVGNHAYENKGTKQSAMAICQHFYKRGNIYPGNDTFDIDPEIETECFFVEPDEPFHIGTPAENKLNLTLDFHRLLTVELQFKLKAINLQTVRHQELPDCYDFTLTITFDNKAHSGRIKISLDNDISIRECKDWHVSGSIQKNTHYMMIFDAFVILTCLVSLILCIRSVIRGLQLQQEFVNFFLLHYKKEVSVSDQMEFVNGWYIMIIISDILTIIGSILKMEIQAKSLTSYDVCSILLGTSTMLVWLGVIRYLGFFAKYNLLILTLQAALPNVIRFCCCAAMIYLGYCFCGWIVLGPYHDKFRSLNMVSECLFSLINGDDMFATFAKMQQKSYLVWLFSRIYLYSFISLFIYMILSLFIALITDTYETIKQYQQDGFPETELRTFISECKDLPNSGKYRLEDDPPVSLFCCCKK
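Material: TRPML3-YFP stable HEK293 cells | Dosing: One concentration, 3 µM nominal, 0.3% DMSO | Timing: 125 s total fluorescence read per well | Technique: Fluo-8 calcium dye fluorescence, ex 470-495, em 515-575 nm | Measure: Percent activation from peak-to-basal fluorescence ratio, scaled between DMSO and carbachol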
V1aR counter: counter-screen for oxytocin receptor agonists: human V1a receptor agonists. CHO-V1R cells, Fluo-8 calcium fluorescence, agonist mode; 0% DMSO, 100% 3 nM vasopressin. 0.25% of 320,000 active. activation, % at 3 µM. P37288;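 active = activation above the mean activation of all tested compounds plus 3 SD, per screening run, cut at about 20% in these data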;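 note: signal is peak over basal fluorescence ratio across a 100 second FLIPR read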
OXTR agonist: human OXTR agonism | AID 2435 | CHO-OTR cells, Fluo-8 calcium fluorescence; normalized: DMSO 0%, oxytocin 100% | P30559 | 0.32% of 320,000 active | activation, % at 3 µM;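 active = activation above the mean of all tested compounds plus 3 SD, cutoff set per screening run, cut at about 20% in these data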;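 note: peak over basal fluorescence ratio from a 100 s FLIPR kinetic read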
OXTR ag confirm: confirmation of human oxytocin receptor agonists. shares compounds with OXTR agonist. CHO-OTR cells, Fluo-8 calcium fluorescence, agonist. activation, % at 3 µM. 20% of 390 active;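 active = mean activation above about 20% derived from the earlier single-dose screen, limit read from the data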;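 note: peak over minimum fluorescence ratio per well during a 100 second FLIPR read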
V1R ag counter 3x: V1R agonism in triplicate, counter-screen for OXTR agonists; shares compounds with OXTR agonist; 10% of 390 active; activation, % at 3 µM; CHO-V1R cells, Fluo-8 calcium fluorescence, agonist; AID 434991;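 active = mean activation over triplicate exceeds the hit threshold set in the earlier primary screen, cut at about 20% in these data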;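 note: peak over basal fluorescence ratio within a 100 second read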
A number is an active result; . = inactive; / = not tested or not shown; ! = not active in a repeat. Most compounds without a hit are left out; they make up all but 0.59% or so of the library.

SMILES	OXTR potentiate	zfTRPN1 agonist	TRPML3 ag	V1aR counter	OXTR agonist	OXTR ag confirm	V1R ag counter 3x
Cc1ccc(-c2nn(-c3ccccc3)cc2CSC(=N)N)cc1	.	.	.	.	23.7	.	.
O=C(N/N=C/c1sc2ccccc2c1O)c1ccccc1	.	.	.	.	21	30	48
COc1ccccc1Oc1ccc2c(c1)C(=O)N(c1ccc(O)cc1)C2=O	.	.	.	.	25.6	.	.
Cc1ccc(Oc2ccc(OCC(=O)OC3CCS(=O)(=O)C3)cc2)cc1 (centres undefined)	.	.	.	.	24.9	.	.
CN1CCN(CCCN2c3ccccc3Sc3ccc(Cl)cc32)CC1	.	.	.	.	24.9!	.	.
CCCc1nnc(NC(=O)Cn2c(=O)sc3ccccc32)s1	.	.	.	.	21	.	.
Cc1ccsc1/C=N/NC(=O)c1nnn(-c2nonc2N)c1C(C)C	.	/	/	.	22	.	.
COc1cc(-c2noc(C)c2-c2ccc3[nH]ccc3c2)cc(OC)c1OC	.	/	/	.	.	/	/
CCc1cccc(CN2CCC(CNC(=O)Nc3ccc(Cl)cc3)CC2)c1	.	.	.	.	.	/	/
CN1CCN(S(=O)(=O)c2ccc(N(C)Cc3ccc(C(F)(F)F)cc3)c([N+](=O)[O-])c2)CC1	.	/	/	.	20	.	.
O=C(Nc1ccc(Cl)c(Cl)c1)c1cccc(S(=O)(=O)NCc2cccnc2)c1	.	.	.	.	20.3	.	.
Cc1cc(S(=O)(=O)Nc2ccc(C(=O)NCC(C)(C)N3CCOCC3)cc2)ccc1F	.	/	/	.	.	/	/
COc1ccc(CCNC(=O)CCCN2C(=O)C(c3ccccc3)Oc3cccnc32)cc1OC (centres undefined)	.	/	/	.	25	.	.
COc1cc(Cl)ccc1OCc1cc(C(=O)N2C[C@]3(C)C[C@H]2CC(C)(C)C3)no1	.	/	/	.	.	/	/
COc1ccc(/C=C(/NC(=O)c2ccccc2)C(=O)N2CCCC2)cc1OC	.	/	/	.	28.1	.	.
C1CCC(C(CC2CCCCN2)C2CCCCC2)CC1 (centres undefined)	.	.	.	.	21!	.	.
Cc1ccc[n+](CC(=O)Nc2ccc(N(C)C)cc2)c1	.	/	/	.	.	/	/
COc1ccc(Cc2nnc(NC(=O)c3ccccc3C)s2)cc1	.	/	/	.	.	/	/
COc1ccccc1C(=O)NNC(=S)NC(=O)c1cc(OC)c(OC)c(OC)c1	.	.	.	.	21	.	.
CC(NC(=O)CN1CCOCC1)c1ccccc1 (centres undefined)	.	/	/	.	21	.	.
CNC(=S)NNC(=O)c1cccs1	.	.	.	.	.	/	/
CC(C)[C@@H](C(=O)NCc1ccco1)N1C(=O)N2CCc3c([nH]c4ccccc34)[C@@]2(C)C1=O	.	/	/	.	.	/	/
CCOc1cc(/C=C2\SC(=S)N(NS(=O)(=O)c3ccccc3)C2=O)ccc1O	.	/	/	.	.	/	/
Brc1ccc(CN2CCN(Cc3c[nH]c4ccccc34)CC2)cc1	.	/	/	.	19.9	.	.
Cc1noc(C)c1CC(=O)Nc1ccc2c(c1)OCO2	.	/	/	.	.	/	/
Oc1ccc(Cl)cc1CNCc1ccc(Cl)nc1	.	/	/	.	20	21	.
Cc1ccc(NC(=O)CCCCCN2C(=O)[C@@H]3Cc4ccccc4CN3C2=O)c(C)c1	.	/	/	.	.	/	/
CCOC(=O)c1ccc(NC(=S)N2CCSC2c2ccc(OC)cc2)cc1 (centres undefined)	.	.	.	.	32	37	31
Cc1noc(C)c1COC(=O)c1ccc(F)c(S(=O)(=O)N2CCCCC2)c1	.	.	.	.	.	/	/
